Data set [1] relates to Candida albicans. The data set is described as follows: Antifungal activity against Candida albicans ATCC 10231 after 48 to 72 hrs by broth microdilution method. The format is functional. In outline:
(§1)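 Broth microdilution per NCCLS. Organisms were subcultured on Sabouraud agar. Inoculum was 5–7 colonies from YM agar in sterile water, adjusted to 0.5 McFarland at 530 nm (1–5×10⁶ cells/mL stock), held 30 min at RT, then diluted 1:50 in HEPES-buffered RPMI 1640. DMSO stocks were twofold-diluted, with final DMSO ≤1%. Plates ran 48–72 h at 35 °C, humid. MIC is the lowest concentration giving ≥80% growth reduction vs drug-free wells, scored visually. Fluconazole or amphotericin B ran as drug control.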
In general terms: Dilution methods test growth across graded concentrations, often in twofold steps.

In data set [2] the test system is Nakaseomyces glabratus. The data set is described as follows: Antifungal activity against Candida glabrata ATCC 48435 after 48 to 72 hrs by broth microdilution method. The format is functional. The essentials: as §1
Data set [3] relates to Nakaseomyces glabratus. Nature of the data set: Antifungal activity against Candida glabrata ATCC 48435 at 62 ug/ml after 48 to 72 hrs by broth microdilution method. Type of data set: functional.
In data set [4] the test system is HepG2. Nature of the data set: Cytotoxicity against human HepG2 cells assessed as cell viability at 2 to 200 ug/ml after 24 hrs by MTT assay. Type of data set: cell-based. Conditions: hepg2, 24 h. The essentials:
(§2)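 MTT (tetrazolium) assay in Vero and HepG2 cells. Cells were pre-grown 24 h at 37 °C/5% CO₂ in DMEM with 10% FBS. Compounds diluted in media at the fungal MIC and at 5×, 10× and 100× MIC, then exposed 24 h. Dye was added for 1–4 h, then stop solution for 1 h at RT; A570 read. Viability was taken as % of 1% DMSO no-drug wells, with 0.1% saponin as death control. Triplicate, mean ± SD.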

The nature of data set [5]: Cytotoxicity against african green monkey Vero cells assessed as cell viability at 2 to 200 ug/ml after 24 hrs by MTT assay. Conditions: chlorocebus sabaeus, read-out: Activity. The format is cell-based. In outline: as §2
The subject of data set [6] is Candida albicans. The data set is described as follows: Antifungal activity against Candida albicans ATCC 10231 at 8 ug/ml after 48 to 72 hrs by broth microdilution method. Type of data set: functional.
The subject of data set [7] is Candida albicans. Nature of the data set: Antifungal activity against Candida albicans ATCC 10231 at 62 ug/ml after 48 to 72 hrs by broth microdilution method. The format is functional.
Data set [8] has as its system Nakaseomyces glabratus. The data set is described as follows: Antifungal activity against Candida glabrata ATCC 48435 at 16 ug/ml after 48 to 72 hrs by broth microdilution method. Type of data set: functional.
A short description of data set [9]: Cytotoxicity against african green monkey Vero cells assessed as cell viability at 10 times MIC80 for fungus after 24 hrs by MTT assay. Conditions: chlorocebus sabaeus, read-out: Activity. Type of data set: cell-based. The essentials:
as §2
(Formazan colour is commonly taken as a measure of viable cells.)

Data set [10] relates to HepG2. Nature of the data set: Cytotoxicity against human HepG2 cells assessed as cell viability at 8 to 800 ug/ml after 24 hrs by MTT assay. Type of data set: cell-based. The conditions noted are these: hepg2, 24 h. The essentials: as §2
Data set [11] is described as follows: Cytotoxicity against african green monkey Vero cells assessed as cell viability at 8 to 800 ug/ml after 24 hrs by MTT assay. The format is cell-based. Conditions: chlorocebus sabaeus, read-out: Activity. In outline:
as §2

For data set [12], the system named is Nakaseomyces glabratus. Nature of the data set: Antifungal activity against Candida glabrata ATCC 48435 at 31 ug/ml after 48 to 72 hrs by broth microdilution method. The format is functional.
Data set [13] has as its system Nakaseomyces glabratus. The data set is described as follows: Antifungal activity against Candida glabrata CS 177.93 at 0.195 to 100 uM after 24 to 48 hrs in presence of 2% glucose. Type of data set: functional, organism-based. In outline: (§3)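 Cells grown overnight in YPD at 30 °C, washed, then seeded at ~10³ cells/well (10⁴ cells/mL) in YPD (2% glucose), YPG (3% glycerol) or YPE (3% ethanol), pH 6.5. Drug at 0 and 0.195–100, final DMSO 0.5%. Two repeat experiments.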

The test system of data set [14] is Nakaseomyces glabratus. The data set is described as follows: Antifungal activity against Candida glabrata CS 177.93 at 0.195 to 100 uM after 24 to 48 hrs in presence of 3% glycerol. Type of data set: functional, organism-based. In outline: as §3
The subject of data set [15] is Candida albicans. The data set is described as follows: Antifungal activity against Candida albicans SC5314 at 0.195 to 100 uM after 24 to 48 hrs in presence of 3% glycerol. The format is functional, organism-based. In outline:
as §3

The subject of data set [16] is Candida albicans. Nature of the data set: Antifungal activity against Candida albicans SC5314 at 0.195 to 100 uM after 24 to 48 hrs in presence of 2% glucose. The format is functional, organism-based. In outline:
as §3

In data set [17] the test system is Candida albicans. Nature of the data set: Antifungal activity against Candida albicans. Type of data set: functional, organism-based. The essentials: as §1
Data set [18] concerns Candida albicans. The data set is described as follows: Antifungal activity against Candida albicans SC5314 at 0.195 to 100 uM after 24 to 48 hrs in presence of 3% ethanol. The format is functional, organism-based. In outline: as §3
The subject of data set [19] is Nakaseomyces glabratus. The data set is described as follows: Antifungal activity against Candida glabrata CS 177.93 at 0.195 to 100 uM after 24 to 48 hrs in presence of 3% ethanol. The format is functional, organism-based. In outline:
as §3

For data set [20], the system named is Candida albicans. Nature of the data set: Antifungal activity against Candida albicans ATCC 10231 at 16 ug/ml after 48 to 72 hrs by broth microdilution method. Type of data set: functional.

Results on eleven compounds are retold here after ChEMBL document CHEMBL3102843, “Synthesis and antifungal activity of substituted 2,4,6-pyrimidinetrione carbaldehyde hydrazones” (Bioorg Med Chem, 2014).

Converted amounts (≈) assume the structure as drawn. The source made the active and inactive calls. Unless noted, the rule behind the calls is not given here.

With `COc1ccc(C(=O)N/N=C/C2C(=O)NC(=O)NC2=O)cc1`, in the data set with Candida albicans [1], the MIC80 result is “inactive”. This compound also registered an MIC80 in the data set on Nakaseomyces glabratus [2] of 62 µg/mL (≈ 204 µM). In the data set with Nakaseomyces glabratus [3], this compound registered an inhibition at 62 µg/mL of less than 50%.
`C/C(=N\Nc1ccc([N+](=O)[O-])cc1)C1C(=O)NC(=O)NC1=O`: the MIC80 in the data set on Candida albicans [1] and against Nakaseomyces glabratus [2] was 2 µg/mL (≈ 6.55 µM) in each case. For the same compound, in the data set with HepG2 [4], the Activity result is given as “Toxic”. The viability at 24 h in data set [5] came to 35%.
For `O=C1NC(=O)C(/C=N/c2ccccc2O)C(=O)N1`, the MIC80 with Candida albicans [1] was found to be 8 µg/mL (≈ 32.4 µM). In addition, the MIC80 entry in the data set on Nakaseomyces glabratus [2] was “inactive”. In the data set on Candida albicans [6], this compound displayed an inhibition at 8 µg/mL of less than 50%.
For `O=C1NC(=O)C(/C=N/NC(=O)c2ccc([N+](=O)[O-])cc2)C(=O)N1`, the MIC80 in the data set with Candida albicans [1] is 62 µg/mL (≈ 194 µM); against Nakaseomyces glabratus [2] it was 16 µg/mL (≈ 50.1 µM). The inhibition at 62 µg/mL in the data set on Candida albicans [7] is less than 50%. The compound also displayed an inhibition at 16 µg/mL in the data set with Nakaseomyces glabratus [8] of less than 50%.
As to `CN1C(=O)C(/C=N/Nc2ccc([N+](=O)[O-])cc2)C(=O)N(C)C1=O`, the MIC80 with Candida albicans [1] and against Nakaseomyces glabratus [2] was 2 µg/mL (≈ 6.26 µM) in each case. The Activity entry with HepG2 [4] is listed as “Toxic”. Further, the viability at 24 h in data set [9] came out at 80%.
As to `CN1C(=O)C(/C=N/Nc2ccccc2)C(=O)N(C)C1=O`, the MIC80 was 4 µg/mL (≈ 14.6 µM) in the data set with Candida albicans [1] and 2 µg/mL (≈ 7.29 µM) with Nakaseomyces glabratus [2]. Moreover, the Activity result in the data set with HepG2 [4] is listed as “Toxic”. Further, the viability at 24 h in [9] was 80%.
Consider `CN1C(=O)C(/C=N/c2ccccc2O)C(=O)N(C)C1=O`, for which, in the data set with HepG2 [10], the Activity entry is “Toxic”. Moreover, the MIC80 against Candida albicans [1] was 8 µg/mL (≈ 29.1 µM). Besides, the MIC80 result with Nakaseomyces glabratus [2] was “inactive”. Also, the viability at 24 h in [11] was determined as 35%. The same compound displayed an inhibition at 8 µg/mL with Candida albicans [6] of less than 50%.
As for `CN/N=C(\C)C1C(=O)NC(=O)NC1=O`, in the data set on Candida albicans [1], the MIC80 entry was “inactive”. The same compound registered an inhibition at 31 µg/mL in the data set on Nakaseomyces glabratus [12] of less than 50%. The compound also returned an MIC80 against Nakaseomyces glabratus [2] of 31 µg/mL (≈ 156 µM).
Take `O=C1NC(=O)C(/C=N/Nc2ccc([N+](=O)[O-])cc2)C(=O)N1`: the outcome with Nakaseomyces glabratus [13], in the data set with Nakaseomyces glabratus [14], in the data set on Candida albicans [15], in the data set on Candida albicans [16], in the data set with Candida albicans [18] and in the data set on Nakaseomyces glabratus [19] was Active. The MIC80 with Candida albicans [1] is 2 µg/mL (≈ 6.87 µM); with Nakaseomyces glabratus [2] it was 1 µg/mL (≈ 3.43 µM). In addition, the Activity entry in the data set with HepG2 [4] was “Toxic”; with Candida albicans [17], “Dose-dependent effect”. The viability at 24 h in data set [9] came out at 80%.
In the case of `C/C(=N\Nc1ccccc1)C1C(=O)N(C)C(=O)N(C)C1=O`, the MIC80 against Candida albicans [1] and in the data set with Nakaseomyces glabratus [2] was 2 µg/mL (≈ 6.94 µM) in each case. Further, the Activity result in the data set with HepG2 [4] is “Toxic”. For the same compound, in [5], the viability at 24 h was determined as 35%.
In the data set on Candida albicans [1], `Cc1ccc(S(=O)(=O)N/N=C/C2C(=O)NC(=O)NC2=O)cc1` gave an MIC80 of 16 µg/mL (≈ 49.3 µM). In the data set with Candida albicans [20], this compound registered an inhibition at 16 µg/mL of less than 50%. Besides, in the data set on Nakaseomyces glabratus [2], the MIC80 entry is “inactive”.

A word on the MIC80: it is the lowest concentration that inhibits either 80% of growth or 80% of the strains tested, depending on the study. As usually defined, the inhibition is the relative decrease from the control value, in per cent.
